Results published in PMC11031320 (Cell chemical biology, 2024).
Entries after “also recorded” stand apart in the source; their conditions may differ. Like-named read-outs stand apart in the source and are kept apart here.

Legend:
26S proteasome = assay: Native gel in-gel Suc-LLVY-AMC hydrolysis, 26S band; type: cell-based, Plasmodium falciparum
20S particles = assay: Native gel in-gel Suc-LLVY-AMC hydrolysis, 20S band after SDS activation; type: cell-based, Plasmodium falciparum
PfHsp90 [1] = molecular target: T1, PfHsp90 (Plasmodium falciparum, UniProt Q8IC05); conditions: cited from earlier work
HsHsp90 [2] = molecular target: T2, HsHsp90 (Homo sapiens, UniProt P07900); conditions: read-out: Kd of FITC-GA to full-length HsHsp90; cited from earlier work
[3] = test system: P. falciparum gametocytes (NF54 peg4-tdTomato); assay: Gametocyte inhibition assay; type: cell-based; conditions: Plasmodium falciparum
P. falciparum proteasome = type: biochemical, Plasmodium falciparum
P. falciparum 3D7 = assay: Asexual blood stage parasite inhibition assay; type: cell-based; conditions: Plasmodium falciparum, 3D7, 72 h, read-out: EC50, blood stage P. falciparum 3D7
Summary of the method: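 Ring-stage 3D7 cultures (2% parasitemia, 1% hematocrit) were exposed to test compound at 0–50 μM (0.5% DMSO) for 72 h at 37 °C under 3% O2/5% CO2/92% N2. Controls were DMSO and quinacrine (1 μM). Cells were lysed in saponin/Triton X-100 buffer with 10X SYBR Green I and stained 24 h at RT in the dark. Fluorescence was read at Ex 485/Em 535 and normalized to controls. 2–3 replicates, 2–4 independent experiments.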

P. berghei ANKA = assay: Liver stage parasite load in HuH7 cells; type: cell-based, Plasmodium berghei; conditions: for EC50: Plasmodium berghei, Huh-7, 44 h, read-out: EC50, liver stage P. berghei; for relative P. berghei parasite load in HuH7 cells: at ~30 μM
HsHsp90 NBD E25D/K112R = HsHsp90 NBD E25D/K112R (Homo sapiens, UniProt P07900, E25D/K112R); assay: FITC-GA competition, salt bridge double mutant HsHsp90 NBD; type: binding
[4] = test system: HsHsp90 NBD L122I/G125S/A126G and Q23N; assay: FITC-GA competition, other HsHsp90 NBD variants; type: binding, human; conditions: compared to WT HsHsp90 NBD
Summary of the method: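 Fluorescence polarization displacement of 1.0 nM FITC-geldanamycin from each His-tagged human Hsp90 NBD variant (25 nM). Buffer was 20 mM HEPES pH 7.3, KCl, MgCl2, Na2MoO4, DTT, 0.01% NP-40. Test compound was dosed at 0–10 μM with 1% final DMSO. Plates were held overnight at 4 °C in the dark, then read at Ex 480/Em 535. Percent bound was normalized to protein-only and protein-free tracer controls. At least 4 independent determinations.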

HsHsp90 [5] = molecular target: T2, HsHsp90; assay: FITC-geldanamycin competitive binding assay
PfHsp90 [6] = assay: FITC-geldanamycin competitive binding assay; conditions: ratio of HsHsp90 to PfHsp90 affinity
PfHsp90 [7] = molecular target: T1, PfHsp90; assay: FITC-geldanamycin competitive binding assay
HuH7 cells = assay: HuH7 host cell viability; type: cell-based, human; conditions: at 10 μM
[8] = molecular target: wild-type (WT) HsHsp90 nucleotide-binding domain (NBD) (Homo sapiens, UniProt P07900); assay: FITC-GA competition, wild-type HsHsp90 nucleotide-binding domain
[9] = lysate treated with epoxomicin vs DMSO
[10] = 10 μM, 3 hours, cycloheximide 50 μM co-treatment
[11] = NF54, 24 h, read-out: early gametocyte viability
[12] = NF54, 240 h, read-out: late gametocyte viability

For `CC[C@H](C)[C@H](NC(=O)[C@H]([C@@H](C)CC)N(C)C(C)=O)C(=O)N[C@H](C(=O)N[C@@H](CC(C)C)C(=O)[C@@]1(C)CO1)[C@@H](C)O` [epoxomicin], the 26S band (26S proteasome; [9]) was “reduced” and the “activated 20S band” value (20S particles; [9]) was “reduced”.
For `CO[C@H]1/C=C\C=C(/C)C(=O)NC2=CC(=O)C(NCCCCCCNC(=S)Nc3ccc(-c4c5ccc(=O)cc-5oc5cc(O)ccc45)c(C(=O)O)c3)=C(C[C@@H](C)C[C@H](OC)[C@H](O)[C@@H](C)/C=C(\C)[C@@H]1OC(N)=O)C2=O` [FITC-GA], the Kd (PfHsp90 [1]; read-out: Kd of FITC-GA to full-length PfHsp90) is listed as 42 nM and the Kd (HsHsp90 [2]) is listed as 23 nM.
With `COC1=C2C[C@@H](C)C[C@H](OC)[C@H](O)[C@@H](C)/C=C(\C)[C@H](OC(N)=O)[C@@H](OC)/C=C\C=C(/C)C(=O)NC(=CC1=O)C2=O` [geldanamycin] the “proportion of active 26S proteasomes compared to DMSO control” value (26S proteasome; [10]) was 63%, the “latent 20S particles (after activation) compared to DMSO control” value (20S particles; [10]) was 158% and the viability at 1 µM [3, 11] was 37%. The viability at 10 µM [3, 11] was 16%, the viability at 1 µM [3, 12] was 71% and the viability at 10 µM [3, 12] was 56%.
In the case of `CC(C)C[C@H](NC(=O)[C@H](Cc1ccccc1)NC(=O)c1cnccn1)B(O)O` [bortezomib], the “Suc-LLVY-AMC hydrolysis in P. falciparum lysate” value (P. falciparum proteasome; bortezomib 25 μM, 180 min, compared to DMSO) is reported as “significantly reduced; also recorded: decreased total hydrolysis”.
With `CC[C@@H](C)Nc1cc(C(=O)NC2C[C@H]3CC[C@@H](C2)N3c2ccc(C(=O)C3CC3)cn2)c(C)cc1C(N)=O` (stereo partly drawn) [XL888] the EC50 (P. falciparum 3D7) was 330 ± 110 nM, the EC50 (P. berghei ANKA) was 240 ± 45 nM and the “relative P. berghei parasite load in HuH7 cells” value (P. berghei ANKA) was “near zero”. For the same molecule, the Ki (HsHsp90 NBD E25D/K112R) was 9.6 ± 1.6 nM, the “improvement in affinity to E25D/K112R double mutant compared to WT HsHsp90 NBD” value (HsHsp90 NBD E25D/K112R) was 7 fold and the “change in affinity for other HsHsp90 NBD constructs” value [4] was “no significant differences”. The Ki (HsHsp90 [5]) was 130 ± 30 nM, the “selectivity to PfHsp90 over HsHsp90” value (PfHsp90 [6]) was 4.8 fold and the Ki (PfHsp90 [7]) was 27 ± 7.8 nM. For the same molecule, the “decrease of HuH7 viability” value (HuH7 cells) was ≤ 50% and the Ki [8] was 68 ± 23 nM.
In the case of `COc1ccc2c(c1)[nH]c1c(C)nccc12` [harmine], the affinity (PfHsp90 [1]) is listed as “micromolar”.
With `CCOC(=O)NCc1ccc(-n2c(-c3cc(C(C)C)c(O)cc3O)n[nH]c2=S)cc1` [BX-2819] the EC50 (P. falciparum 3D7) was 740 ± 34 nM, the EC50 (P. berghei ANKA) was 1500 ± 410 nM and the “relative P. berghei parasite load in HuH7 cells” value (P. berghei ANKA) was “near zero”. For the same molecule, the Ki (HsHsp90 NBD E25D/K112R) was 13 ± 2.5 nM, the “change in affinity for other HsHsp90 NBD constructs” value [4] was “unaltered” and the Ki (HsHsp90 [5]) was 49 ± 4.3 nM. For the same molecule, the “selectivity to PfHsp90 over HsHsp90” value (PfHsp90 [6]) was 2.0 fold, the Ki (PfHsp90 [7]) was 24 ± 4.4 nM and the “displacement of FITC-GA from PfHsp90” value (PfHsp90 [7]; BX-2819 10 μM) was “displaces FITC-GA”. For the same molecule, the “reaction rate compared to DMSO control” value (P. falciparum proteasome; 100 μM BX-2819 with 3 μM purified PfHsp90) was “not different from the DMSO control”, the “Suc-LLVY-AMC hydrolysis in PfHsp90-treated samples” value (P. falciparum proteasome; BX-2819 10–100 μM with PfHsp90 3 μM) was “reduced hydrolysis in a dose-dependent manner; also recorded: negated the increased rate” and the “decrease of HuH7 viability” value (HuH7 cells) was ≤ 50%. The Ki [8] was 19 ± 4 nM.
